Experiment [1] has as its system KB 3-1. The experiment is described as follows: Cytotoxicity against human KB-3-1 cells assessed as inhibition of cell proliferation incubated for 72 hrs by MTT assay. It is filed as functional, cell-based. The note with it: KB 3-1, 72 h. The procedure, abridged:
(§1)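 Cells were seeded (10000/well for A2780, 5000/well for MES-SA/Dx5 and KB-3-1/V1) and left to attach 12 h, then exposed to compound for 72 h. Medium was removed, and MTT (0.83 mg/mL) was added for 1 h at 37 °C. Cells were lysed in DMSO and absorbance read at 540 nm. Signal was corrected for unstained lysate background, normalized to untreated cells, and IC50 taken from a sigmoidal dose-response fit.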
For orientation: Tetrazolium dyes change colour on reduction, which living cells bring about.

Experiment [2] has as its system MES-SA/Dx5. Description: Cytotoxicity against human MES-SA/DX5 cells transfected with mCherry fluorescent protein incubated for 72 hrs in presence of efflux pump inhibitor, Tariquidar by fluorescence assay. It is filed as functional, cell-based. In outline:
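The mCherry-expressing cells (lentiviral) were seeded at 5000 or 2500 per well, attached for 24 h, and exposed 72 h to compounds with Tariquidar coadministered. Live-cell signal was fluorescence at 585 nm excitation and 610 nm emission.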

Experiment [3] relates to MES-SA. Description: Cytotoxicity against human MES-SA cells assessed as inhibition of cell proliferation incubated for 72 hrs by MTT assay. It is filed as functional, cell-based. The procedure, abridged:
as §1

In experiment [4] the test system is A2780. The experiment is described as follows: Cytotoxicity against human A2780 cells assessed as inhibition of cell proliferation incubated for 72 hrs by MTT assay. It is filed as functional, cell-based. The note with it: A2780, 72 h. In outline: as §1
Experiment [5] deals with MES-SA/Dx5. Description: Cytotoxicity against human MES-SA/DX5 cells incubated for 72 hrs in presence of efflux pump inhibitor, Tariquidar by MTT assay. It is filed as functional, cell-based. The procedure, abridged: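 Run as the 72 h MTT viability readout (12 h attachment, MTT 0.83 mg/mL for 1 h, DMSO lysis, A540), with the P-gp inhibitor Tariquidar at 1 µM co-present. IC50 came from sigmoidal fits of 2 to 4 independent experiments.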

A short description of experiment [6]: Cytotoxicity against human A2780adr cells assessed as inhibition of cell proliferation incubated for 72 hrs by MTT assay. It is filed as functional, cell-based. Particulars: A2780 ADR. The procedure, abridged: as §1
Experiment [7] concerns MES-SA/Dx5. Description: Cytotoxicity against human MES-SA/DX5 cells assessed as inhibition of cell proliferation incubated for 72 hrs by MTT assay. It is filed as functional, cell-based. The note with it: MES-SA/Dx5, 72 h. The procedure, abridged: as §1
Experiment [8] deals with KB-V1. The experiment is described as follows: Cytotoxicity against human KB-V1 cells assessed as inhibition of cell proliferation incubated for 72 hrs by MTT assay. It is filed as functional, cell-based. The note with it: KB-V1, 72 h. The procedure, abridged: as §1
Experiment [9] is described as follows: Selectivity ratio of IC50 for human MES-SA cells to IC50 for human MES-SA/DX5 cells incubated for 72 hrs by MTT assay. It is filed as functional. The procedure, abridged: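 The selectivity ratio is the IC50 in P-gp-negative parental cells divided by the IC50 in the P-gp-positive resistant partner.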
Experiment [10] concerns MES-SA. Description: Cytotoxicity against human MES-SA cells transfected with mCherry fluorescent protein assessed as inhibition of cell proliferation incubated for 72 hrs by fluorescent assay. It is filed as functional, cell-based. Particulars: Homo sapiens, MES-SA, 72 h. The procedure, abridged:
(§2)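 MES-SA and MES-SA/Dx5 cells were made to stably express mCherry by lentiviral transduction. Cells were seeded at 5000 (96-well) or 2500 (384-well) per well, allowed to attach 24 h, then treated with compound dilutions for 72 h. Viability was read as fluorescence, excitation 585 nm, emission 610 nm.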

Experiment [11] is described as follows: Selectivity ratio of IC50 for human MES-SA cells transfected with mCherry to IC50 for human MES-SA/DX5 cells transfected with mCherry incubated for 72 hrs by fluorescent assay. It is filed as functional.
The subject of experiment [12] is MES-SA/Dx5. The experiment is described as follows: Cytotoxicity against human MES-SA/DX5 cells transfected with mCherry fluorescent protein assessed as inhibition of cell proliferation incubated for 72 hrs by fluorescent assay. It is filed as functional, cell-based. Particulars: Homo sapiens, MES-SA/Dx5, 72 h. In outline:
as §2

Calls of active or inactive are those of the source. The calls are words filed in the database; no cut-off is given here.

As to `Oc1ccccc1/C=N/Nc1nc2ccccc2s1`, the IC50 is 18.1 µM in experiment [1] (read-out: IC50); 15.8 µM in experiment [1] (read-out: pIC50 (converted)); 24.7 µM in experiment [3] (read-out: IC50); 23.4 µM in experiment [3] (read-out: pIC50 (converted)); 3.16 µM in [4] (read-out: IC50); 3.09 µM in [4] (read-out: pIC50 (converted)). Also, the IC50 is 6.01 µM in experiment [6] (read-out: IC50); 5.89 µM in [6] (read-out: pIC50 (converted)); 10.5 µM in experiment [7] (read-out: IC50); 9.55 µM in experiment [7] (read-out: pIC50 (converted)); 11.7 µM in experiment [8] (read-out: IC50); 11.7 µM in experiment [8] (read-out: pIC50 (converted)). In addition, the IC50 is 23.2 µM in [10] (read-out: IC50), 26.9 µM in experiment [10] (read-out: pIC50 (converted)), 4.55 µM in experiment [12] (read-out: IC50) and 4.27 µM in experiment [12] (read-out: pIC50 (converted)). Besides, the outcome in [2] was inactive. Also, the result in experiment [5] was Active. Further, the “Ratio IC50” value in experiment [9] stood at 2.04; in experiment [11], 7.18.

With `Cc1ccc(O)c(/C=N/Nc2nc3ccccc3s2)c1`, the outcome in experiment [2] was Active. For the same molecule, the IC50 in experiment [10] (read-out: IC50) was 89.1 µM; in experiment [10] (read-out: pIC50 (converted)), 85.1 µM; in [12] (read-out: IC50), 15.6 µM; in experiment [12] (read-out: pIC50 (converted)), 13.8 µM. Besides, the “Ratio IC50” value in [11] was 5.65.

On to `O=C1Nc2ccccc2/C1=N/NC(=S)Nc1cccc(C(F)(F)F)c1`, for which the result in experiment [2] and in experiment [5] was inactive. Further, the IC50 in [3] (read-out: IC50) is 2.06 µM; in experiment [7] (read-out: IC50) it was 1.4 µM; in [10] (read-out: IC50), 3.34 µM; in experiment [12] (read-out: IC50) it was 1.95 µM. The “Ratio IC50” value in [9] was determined as 1.44; in [11] it was 2.42.

On to `NC(=S)N/N=C/c1ncccc1N` [TRIAPINE], for which the outcome in experiment [5] was Active. In addition, the IC50 in [10] (read-out: IC50) was 1.3 µM; in experiment [12] (read-out: IC50), 2.52 µM.

As to `C/C(=N\Nc1nc2ccccc2s1)c1ccccc1N`, the IC50 in [3] (read-out: IC50) is 45.6 µM; in experiment [3] (read-out: pIC50 (converted)), 44.7 µM; in experiment [7] (read-out: IC50), 28 µM; in [7] (read-out: pIC50 (converted)), 27.5 µM; in experiment [10] (read-out: IC50) it was 46.2 µM; in experiment [12] (read-out: IC50), 19 µM. The “Ratio IC50” value in [9] was determined as 1.64; in experiment [11], 2.41.

With `CCc1ccc(/C=N/Nc2nc3ccccc3s2)nc1`, the IC50 was 0.61 µM in [1] (read-out: IC50); 0.933 µM in [1] (read-out: pIC50 (converted)); 3.24 µM in experiment [3] (read-out: IC50); 3.16 µM in [3] (read-out: pIC50 (converted)); 0.81 µM in experiment [4] (read-out: IC50); 0.813 µM in experiment [4] (read-out: pIC50 (converted)). Moreover, the IC50 in [6] (read-out: IC50) was 0.62 µM; in [6] (read-out: pIC50 (converted)) it was 0.589 µM; in experiment [7] (read-out: IC50), 1.85 µM; in experiment [7] (read-out: pIC50 (converted)), 1.86 µM; in experiment [8] (read-out: IC50) it was 1.14 µM; in [8] (read-out: pIC50 (converted)), 1.15 µM. Besides, the IC50 in [10] (read-out: IC50) was 4.26 µM; in [10] (read-out: pIC50 (converted)), 4.27 µM; in [12] (read-out: IC50), 3.83 µM; in [12] (read-out: pIC50 (converted)) it was 3.55 µM. The “Ratio IC50” value in experiment [9] is recorded as 1.68.

`C(=N\Nc1nc2ccccc2s1)/c1ccccn1`: the IC50 in experiment [1] (read-out: IC50) is 0.65 µM; in experiment [1] (read-out: pIC50 (converted)), 0.646 µM; in experiment [3] (read-out: IC50) it was 1.42 µM; in [3] (read-out: pIC50 (converted)), 1.41 µM; in [4] (read-out: IC50) it was 0.59 µM; in experiment [4] (read-out: pIC50 (converted)), 0.575 µM. The IC50 was 0.45 µM in [6] (read-out: IC50); 0.447 µM in [6] (read-out: pIC50 (converted)); 1.02 µM in experiment [7] (read-out: IC50); 1 µM in experiment [7] (read-out: pIC50 (converted)); 0.84 µM in experiment [8] (read-out: IC50); 0.813 µM in [8] (read-out: pIC50 (converted)). Also, the IC50 is 2.7 µM in experiment [10] (read-out: IC50), 2.69 µM in experiment [10] (read-out: pIC50 (converted)), 3.36 µM in [12] (read-out: IC50) and 3.09 µM in [12] (read-out: pIC50 (converted)). Besides, the “Ratio IC50” value in experiment [9] was 1.41.

As to `Oc1ccccc1/C=N/NC(=S)Nc1ccccc1`, the outcome in [2] was Active. Also, the IC50 in experiment [10] (read-out: IC50) was 14 µM; in experiment [10] (read-out: pIC50 (converted)), 11.5 µM; in experiment [12] (read-out: IC50) it was 6.45 µM; in experiment [12] (read-out: pIC50 (converted)) it was 4.79 µM. The “Ratio IC50” value in experiment [11] worked out at 2.23.

Consider `COc1ccc(O)c(/C(C)=N/Nc2nc3ccccc3s2)c1`, for which the result in [2] was Active. For the same molecule, the IC50 was 50.7 µM in experiment [10] (read-out: IC50), 50.1 µM in [10] (read-out: pIC50 (converted)), 15.4 µM in [12] (read-out: IC50) and 14.1 µM in experiment [12] (read-out: pIC50 (converted)). The “Ratio IC50” value in experiment [11] amounted to 4.71.

The record behind these values is ChEMBL document CHEMBL4715714, “Design, synthesis and biological evaluation of thiosemicarbazones, hydrazinobenzothiazoles and arylhydrazones as anticancer agents with a potential to overcome multidrug resistance” (Eur J Med Chem, 2016).
